Data set [1] in a line: Cytotoxicity against human BxPC3 cells co-cultured with human mesothelial cells at 10 uM after 4 hrs by firefly luciferase assay relative to control. It counts as functional, BXPC-3. The method, boiled down: (§1)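 Co-culture of luciferase-transduced cancer cells (puromycin/G418-selected retroviral pLuc) with confluent human mesothelial monolayers. Suspended cancer cells plus 10 µM compound (final) or DMSO were overlaid for 4 h. Non-adherent cells were washed off and surviving adherent cells quantified by firefly luciferase luminescence. Efficacy = treated/DMSO luminescence ratio; mean±SEM, n=3.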

For another data set, the system named is HT-29. As to the kind of experiment: Reduction of cellular GSH level in human HT-29 cells incubated for 30 mins followed by co-culturing with human mesothelial cells measured after 5 hrs by […]. It counts as functional, cell-based.
A short description of data set [2]: Cytotoxicity against human SKOV3 cells co-cultured with human mesothelial cells at 10 uM after 4 hrs by firefly luciferase assay relative to control. Format: functional, SK-OV-3. An outline of the steps:
as §1

Data set [3] is described as follows: Glutathione reactivity assessed as reduction in detectable GSH level by Ellman's reagent-based assay. An outline of the steps: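 Glutathione was measured with a commercial kit per the manufacturer's instructions, with TNB production rate proportional to GSH. Cell-free GSH was tested with compounds, and HT-29 luciferase cell lysates were assayed after compound exposure.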
A general note: DTNB colorimetry detects thiols as they appear.

The subject of data set [4] is A2780. As to the kind of experiment: Cytotoxicity against human A2780 cells co-cultured with human mesothelial cells at 10 uM after 4 hrs by firefly luciferase assay relative to control. It counts as functional. The method, boiled down:
as §1

Data set [5] can be described thus: Cytotoxicity against human SU86 cells co-cultured with human mesothelial cells at 10 uM after 4 hrs by firefly luciferase assay relative to control. Format: functional. An outline of the steps: as §1
The test system of data set [6] is A2780. The data set can be described thus: Cytotoxicity against human A2780 cells co-cultured with human mesothelial cells after 4 hrs by firefly luciferase assay relative to control. It counts as functional, cell-based. The note with it: A2780, 4 h. An outline of the steps:
(§2)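 Luciferase-expressing cancer cells in suspension were treated with a series of compound concentrations or DMSO, overlaid on confluent human mesothelial monolayers for 4 h, and washed to remove non-adherent cells. Surviving adherent cells were read by luciferase luminescence relative to vehicle, and EC50 was derived from the concentration series.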

The nature of data set [7]: Cytotoxicity against human BxPC3 cells co-cultured with human mesothelial cells after 4 hrs by firefly luciferase assay relative to control. It counts as functional, cell-based. The note with it: BXPC-3, 4 h. An outline of the steps:
as §2

Data set [8] is described as follows: Cytotoxicity against human SKOV3 cells co-cultured with human mesothelial cells after 4 hrs by firefly luciferase assay relative to control. It counts as functional, cell-based. The note with it: SK-OV-3, 4 h. An outline of the steps: as §2
A short description of data set [9]: Cytotoxicity against human SU86 cells co-cultured with human mesothelial cells after 4 hrs by firefly luciferase assay relative to control. Format: functional, cell-based. The method, boiled down: as §2
In data set [10] the test system is A2780. As to the kind of experiment: Induction of apoptosis in human A2780 cells assessed as increased cellular levels of cleaved caspase 3 at 5 uM after 4 hrs by immunoblot analysis. Format: functional, cell-based. An outline of the steps: (§3)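 A2780 cells were suspended and allowed to adhere for 4 h with DMSO or test compound (5 µM in DMSO). Cells were collected and lysed, lysates normalised for total protein, and cleaved PARP and cleaved caspase 3 detected by immunoblot with actin as loading control. A sulfide analog served as negative control.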
On the technique in general: In western blotting, separated proteins are transferred to a membrane and probed.

The subject of data set [11] is A2780. As to the kind of experiment: Induction of apoptosis in human A2780 cells assessed as increased cellular levels of cleaved PARP at 5 uM after 4 hrs by immunoblot analysis. Format: functional, cell-based. An outline of the steps: as §3
For data set [12], the system named is Mus musculus. The data set can be described thus: Toxicity in athymic nu/nu mouse xenografted with human A2780 cells assessed as weight loss at 5 mg/kg, ip administered thrice a week for 14 days. Format: organism-based. As to conditions: in vivo, 336 h. Also noted: dose 5 mg/kg, route intraperitoneal.
The subject of data set [13] is A2780. The data set can be described thus: Inhibition of peritoneal carcinomatosis of human A2780 cells in athymic nu/nu mouse at 5 mg/kg, ip administered thrice a week for 14 days by luciferase reporter assay relative to vehicle-treated control. It counts as functional, organism-based. Also noted: dose 5 mg/kg. The method, boiled down: (§4)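 Athymic female nu/nu mice, 5 weeks old, received 5 mg/kg compound or vehicle (80% PEG400:20% ethanol) IP 4 h before IP injection of 1.5×10⁶ A2780-luc or 2×10⁶ SKOV3-luc cells, n=7 per arm. Dosing continued IP three times a week for 14 days. Tumour burden was imaged weekly by abdominal bioluminescence after IP D-luciferin/ketamine/xylazine; mean±SEM, unpaired t-test vs vehicle.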

The test system of another data set is SK-OV-3. As to the kind of experiment: Inhibition of peritoneal carcinomatosis of human SKOV3 cells in athymic nu/nu mouse at 5 mg/kg, ip administered thrice a week for 14 days by luciferase reporter assay relative to vehicle-treated control. Format: functional, organism-based. Also noted: dose 5 mg/kg. The method, boiled down: as §4
Data set [14] relates to Mus musculus. As to the kind of experiment: Toxicity in athymic nu/nu mouse xenografted with human SKOV3 cells assessed as weight loss at 5 mg/kg, ip administered thrice a week for 14 days. Format: organism-based, SK-OV-3. Also on record: dose 5 mg/kg, route intraperitoneal. The note with it: in vivo, 336 h.

Active and inactive are the calls of the source. The rule behind the calls is not given here.

In the case of `CN(Cc1ccccc1)C(=O)C(C)(C)c1ccc(S(=O)(=O)/C=C/C#N)cc1`, the Ratio in data set [1] is listed as 0.12; in [2], 0.5; in the data set with A2780 [4] it was 0.06; in [5], 0.24. The result (in the data set on HT-29; in [3]) was Active.
Broadly, the EC50 is the concentration needed to bring the measured effect to its halfway point. A lower EC50 goes with greater potency. As to `Cc1ccc(O)c(NC(=O)COc2ccc(S(=O)(=O)/C=C/C#N)cc2C(C)(C)C)c1`, the EC50 in the data set with A2780 [6] was 2.4 µM; in [7], 3.8 µM; in data set [8], 6.6 µM; in data set [9], 8 µM. For the same molecule, the Ratio is listed as 0.1 in data set [1], 0.24 in [2], 0.05 with A2780 [4] and 0.38 in data set [5].
As for `C/C=C/S(=O)(=O)c1ccc(C(C)(C)C)cc1`, the result (in the data set with HT-29; in data set [3]) was inactive.
As for `CC(C)(C(=O)NCc1ccc(F)cc1)c1ccc(S(=O)(=O)/C=C/C#N)cc1`, the Ratio in [1] amounted to 0.23; in [2], 0.6; in the data set with A2780 [4], 0.11; in [5], 0.18. Further, the outcome (in the data set on HT-29; in data set [3]) was Active.
For `C=CS(=O)(=O)c1ccc(C(C)(C)C)cc1`, the outcome (with HT-29; in data set [3]) was inactive.
For `CC(C)(C(=O)NCc1cccc(F)c1)c1ccc(S(=O)(=O)/C=C/C#N)cc1`, the Ratio in [1] was 0.17; in data set [2], 0.3; in the data set on A2780 [4], 0.05; in data set [5], 0.24.
Consider `CC(C)(C(=O)NCc1ccc(S(C)(=O)=O)cc1)c1ccc(S(=O)(=O)/C=C/C#N)cc1`, for which the Ratio in [1] is on record as 0.99; in data set [2], 0.78; with A2780 [4] it was 0.95; in [5], 1.09.
Consider `COc1ccccc1CNC(=O)C(C)(C)c1ccc(S(=O)(=O)/C=C/C#N)cc1`, for which the Ratio in data set [1] turned out to be 0.07; in [2], 0.27; in the data set with A2780 [4] it was 0.01; in [5], 0.21.
Take `CC(C)(C)c1cccc(S(=O)(=O)/C=C/C#N)c1`: the Ratio came out at 0.08 in [1], 0.35 in [2], 0.1 in the data set on A2780 [4] and 0.13 in data set [5].
Regarding `CC(C)(C)c1cc(S(=O)(=O)/C=C/C#N)ccc1OCC(=O)NCc1ccc(F)cc1`, the Ratio in [1] was found to be 0.1; in data set [2], 0.23; in the data set with A2780 [4], 0.02; in data set [5], 0.28.
As for `CC(C)(c1ccc(S(=O)(=O)/C=C/C#N)cc1)c1nnc(C2CCCCC2)o1`, the Ratio is 0.13 in data set [1], 0.28 in data set [2], 0.02 in the data set on A2780 [4] and 0.27 in data set [5].
`Cc1ccc2oc(COc3ccc(S(=O)(=O)/C=C/C#N)cc3C(C)(C)C)nc2c1`: the Ratio came out at 0.24 in [1], 0.36 in [2], 0.09 in the data set on A2780 [4] and 0.56 in data set [5].
With `C[C@@H](NC(=O)C(C)(C)c1ccc(S(=O)(=O)/C=C/C#N)cc1)c1ccccc1`, the Ratio in data set [1] was determined as 0.21; in data set [2], 0.64; with A2780 [4] it was 0.1; in data set [5], 0.21.
Take `COCCOCc1ccc(NC(=O)C(C)(C)c2ccc(S(=O)(=O)/C=C/C#N)cc2)cc1`: the Ratio in data set [1] is recorded as 0.4; in data set [2] it was 0.6; in the data set on A2780 [4], 0.26; in data set [5], 0.66.
Turning to `CC(C)(C(=O)NCCc1ccccc1)c1ccc(S(=O)(=O)/C=C/C#N)cc1`, the Ratio in data set [1] was 0.15; in [2], 0.56; with A2780 [4] it was 0.1; in data set [5] it was 0.29.
As for `C[C@H](NC(=O)C(C)(C)c1ccc(S(=O)(=O)/C=C/C#N)cc1)c1ccccc1`, the Ratio in [1] is 0.27; in data set [2], 0.67; in the data set with A2780 [4], 0.13; in data set [5], 0.32.
As to `CC(C)(C)c1ccc(S/C=C/C#N)cc1`, the outcome in the data set with A2780 [10] and with A2780 [11] was inactive.
Take `COc1cccc(NC(=O)COc2ccc(S(=O)(=O)/C=C/C#N)cc2C(C)(C)C)c1`: the Ratio in data set [1] is on record as 0.17; in data set [2] it was 0.29; with A2780 [4] it was 0.03; in [5] it was 0.37.
For `N#C/C=C/S(=O)(=O)c1ccc(C2(C(=O)NC3CCCCC3)CCOCC2)cc1`, the Ratio was 0.67 in data set [1], 0.88 in [2], 1.12 with A2780 [4] and 1 in data set [5].
On to `COc1cccc(CNC(=O)C(C)(C)c2ccc(S(=O)(=O)/C=C/C#N)cc2)c1`, for which the Ratio in [1] is on record as 0.09; in [2], 0.25; with A2780 [4], 0.03; in data set [5], 0.3.
The like results for `CC(C)(C(=O)NC1CCCCC1)c1ccc(S(=O)(=O)/C=C/C#N)cn1` were, in that order, 0.16, 0.58, 0.16 and 0.61.
Consider `CC(C)(C)c1cc(S(=O)(=O)/C=C/C#N)ccc1OCC(=O)NC1CCCCC1`, for which the EC50 with A2780 [6] turned out to be 2.6 µM; in data set [7], 3.4 µM; in [8], 6.1 µM; in [9], 6.6 µM. For the same molecule, the Activity result in the data set with Mus musculus [12] and with Mus musculus [14] was “Non-toxic” throughout. In addition, the Ratio in data set [1] amounted to 0.09; in data set [2], 0.19; with A2780 [4], 0.01; in data set [5], 0.21. Also, the result in the data set with A2780 [10] and with A2780 [11] was Active. Besides, the inhibition result in the data set with A2780 [13] and in the data set on SK-OV-3 was “Active” each time.
In the case of `CC(C)(C(=O)NCc1ccccc1F)c1ccc(S(=O)(=O)/C=C/C#N)cc1`, the Ratio in [1] was 0.15; in [2], 0.3; in the data set with A2780 [4], 0.03; in [5], 0.2.
As to `CC(C)(C(=O)NCC#Cc1ccccc1)c1ccc(S(=O)(=O)/C=C/C#N)cc1`, the Ratio stood at 0.14 in data set [1], 0.4 in [2], 0.07 in the data set on A2780 [4] and 0.5 in [5].
For the molecule `CC(C)(C(=O)NCc1ccc(-n2cccn2)cc1)c1ccc(S(=O)(=O)/C=C/C#N)cc1`, the Ratio in data set [1] is 0.48; in data set [2], 0.84; in the data set on A2780 [4], 0.34; in data set [5], 0.49.
As for `CC(C)(c1ccc(S(=O)(=O)/C=C/C#N)cc1)c1nc2ccccc2o1`, the EC50 with A2780 [6] was 2.2 µM; in data set [7] it was 3.1 µM; in data set [8], 5.4 µM; in data set [9], 6.5 µM. Moreover, the Activity result in the data set on Mus musculus [12] and in the data set on Mus musculus [14] was “Non-toxic” in each case. Further, the Ratio in data set [1] worked out at 0.24; in [2], 0.17; in the data set on A2780 [4], 0.01; in data set [5] it was 0.29. In addition, the result in the data set with A2780 [10] and with A2780 [11] was Active. Besides, the inhibition entry with A2780 [13] and in the data set on SK-OV-3 was “Active” throughout.
In the case of `Cc1cnc(C(C)(C)c2ccc(S(=O)(=O)/C=C/C#N)cc2)o1`, the Ratio is reported as 0.09 in data set [1], 0.26 in data set [2], 0.03 in the data set with A2780 [4] and 0.37 in [5].

(Values after ChEMBL document CHEMBL3407346, “Design, synthesis, and biological evaluation of sulfonyl acrylonitriles as novel inhibitors of cancer metastasis and spread” (J Med Chem, 2015).)
